pIC50: −log10 of the molar value.

The test system of experiment [1] is A2780. The experiment is described as follows: Inhibition of cell growth in human ovarian carcinoma cell line (A2780) using the 96 hour continuous exposure sulforhodamine B (SRB) growth delay assay. The experiment is classed as functional, cell-based. Put shortly: (§1)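 Human ovarian lines seeded in 96-well plates and left to attach overnight. Compounds dissolved in DMSO (20 mM stock), diluted in medium, added to quadruplicate wells at final 2.5 nM–100 μM; continuous exposure 96 h at 37 °C. Cells fixed in 10% TCA, stained with 0.4% SRB, dye taken up in 10 mM Tris, A540 read. IC50 taken relative to 8 untreated wells.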

The subject of experiment [2] is CH1. The experiment is described as follows: Inhibition of cell growth in human ovarian carcinoma cell line (CH1) was determined using the 96 hour continuous exposure sulforhodamine B (SRB) growth delay assay. The experiment is classed as functional, cell-based. Particulars: CH1, 96 h. Put shortly: as §1
Experiment [3] deals with CH1. The experiment is described as follows: Inhibition of cell growth in human ovarian carcinoma cell line (CH1-cis-R,cisplatin resistant) using the 96 hour continuous exposure sulforhodamine B (SRB) growth delay assay. The class given is functional, cell-based. Particulars: CH1cisR. Put shortly:
as §1

In experiment [4] the test system is SK-OV-3. The experiment is described as follows: Inhibition of cell growth in human ovarian carcinoma cell line(SKOV-3) using the 96 hour continuous exposure sulforhodamine B (SRB) growth delay assay. The class given is functional, cell-based. Put shortly:
as §1

Experiment [5] in a line: (§2) Ratio of IC50 against A2780cisR (cisplatin resistant) to the IC50 of parent. The experiment is classed as functional.
The nature of experiment [6]: (§3) Ratio of IC50 against human ovarian carcinoma cell line (CH1)cisR (cisplatin resistant) to the IC50 of parent. The experiment is classed as functional.
Experiment [7] relates to A2780. Put plainly: Growth inhibition in human ovarian carcinoma cell line (A2780cisR,cisplatin-resistant) using the 96 hour exposure sulforhodamine B (SRB) growth delay assay. The experiment is classed as functional, cell-based. Particulars: A2780, 96 h. Put shortly: as §1
Experiment [8] relates to Nucleic Acid. Put plainly: Concentration of compound required for 50% cross linking of plasmid pBR322 DNA was investigated using an assay involving linear double stranded DNA. The experiment is classed as functional. Put shortly: (§4)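 pBR322 cut with HindIII, dephosphorylated, then 5'-end-labelled with [γ-32P]ATP by T4 kinase; about 10 ng per reaction. Drug at 0.001–10 μM in 25 mM triethanolamine/1 mM EDTA, pH 7.2, 37 °C, 2 h. Stopped, then ethanol-precipitated; strands separated in 30% DMSO at 90 °C for 2 min; run on neutral 0.8% agarose. Autoradiograph read by laser densitometry; XL50 is the dose giving 50% double-stranded (cross-linked) DNA.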

Experiment [9] has as its system K562. Put plainly: Inhibition of cell growth by 50% in human leukemia cell line (K562) was determined using microculture tetrazolium (MTT) assay. The experiment is classed as functional, cell-based. Put shortly: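 K562 human leukaemia cells given drug for 1 h; growth then measured by MTT assay; IC50 is the dose giving 50% growth inhibition versus drug-free controls.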

The subject of experiment [10] is Nucleic Acid. The experiment is described as follows: The concentration of compound required for 50% cross linking of plasmid pBR322 DNA was investigated using an assay involving linear double stranded DNA. The class given is functional. Put shortly: as §4
Experiment [11] deals with A2780. Put plainly: Inhibition of cell growth in human ovarian carcinoma cell line (A2780cisR,cisplatin-resistant)using the 96 hour continuous exposure sulforhodamine B (SRB) growth delay assay. The experiment is classed as functional, cell-based. The essentials: (§5)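 Cells seeded in growth medium and allowed to attach overnight, then given drug (20 mM DMSO stock diluted in medium) in quadruplicate wells at final 100 μM to 2.5 nM for 96 h at 37 °C. Fixed with 10% trichloroacetic acid on ice, stained 0.4% sulforhodamine B, dye solubilised in 10 mM Tris base, absorbance 540 nm; IC50 from concentration versus % absorbance against 8 untreated wells.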

For experiment [12], the system named is CH1. The experiment is described as follows: Inhibition of cell growth in human ovarian carcinoma cell line (CH1-cis-R,cisplatin resistant) using the 96 hour exposure sulforhodamine B (SRB) growth delay assay. The experiment is classed as functional, cell-based. The essentials: as §5
In experiment [13] the test system is A2780cisR. The experiment is described as §2. The class given is functional.
For experiment [14], the system named is carcinoma cell line. Described as §3. The class given is functional.

Consider `C=C1C[C@H]2C(=O)Nc3cc(OCCCOc4cc5c(cc4OC)C(=O)N4CC(=C)C[C@H]4C(=O)N5)c(OC)cc3C(=O)N2C1`, for which the pIC50 is 5.60 in experiment [1] (Homo sapiens, A2780, 96 h); 6.24 in experiment [2]; 5.54 in [3]; 4.55 in [4] (Homo sapiens, SK-OV-3, 96 h); 4.96 in experiment [7]. Moreover, the values for the Ratio in experiment [5] and in experiment [6] were 4.4 and 3.5, respectively.
As to `N[C@@H](Cc1ccc(N(CCCl)CCCl)cc1)C(=O)O`, in experiment [8], the XL50 worked out at 20 µM.
Regarding `COc1cc2c(cc1OCCCOc1cc3c(cc1OC)C(=O)N1CCC[C@H]1C=N3)N=C[C@@H]1CCCN1C2=O` [DSB-120], the pIC50 is 7.66 in experiment [3] and 6.60 in experiment [9]. The same molecule registered an XL50 in experiment [10] of 0.055 µM. Moreover, the figures for the Ratio in [5] and in [6] were 29.2 and 0.7, respectively.
For `C=C1C[C@H]2C=Nc3cc(OCCCOc4cc5c(cc4OC)C(=O)N4CC(=C)C[C@H]4C=N5)c(OC)cc3C(=O)N2C1` [SJG-136], the pIC50 in experiment [2] was 9.92; in experiment [3] it was 9.22; in experiment [9] it was 7.37; in [4] (Homo sapiens, SK-OV-3, 96 h) it was 8.04. Besides, the XL50 in experiment [10] was determined as 0.045 µM. For the same molecule, the Ratio in [5] is given as 1.1; in experiment [6], 5.
Take CISPLATIN [listing 1 of 2 here]: the pIC50 in experiment [11] was 5.08; in [1] (a2780), 6.58; in experiment [12], 5.96; in experiment [4] (sk-ov-3) it was 4.98.
For CISPLATIN [listing 2 of 2 here], the Ratio in [13] came out at 32; in [14], 6.1.

By pIC50 is commonly meant −log10 of the IC50, conventionally taken in molar units. High values mean a small IC50, low ones a large IC50.

The values above are taken from ChEMBL document CHEMBL1134359, “Design, synthesis, and evaluation of a novel pyrrolobenzodiazepine DNA-interactive agent with highly efficient cross-linking ability and potent cytotoxicity” (J Med Chem, 2001).
